Laboratory results: ChEMBL document CHEMBL1142504, “Influence of 6- or 8-substitution on the antiviral activity of 3-arylalkylthiomethylimidazo[1,2-a]pyridine against human cytomegalovirus (CMV) and varicella-zoster virus (VZV): part II” (Bioorg Med Chem, 2008)
In brackets after ≈: the same amount, converted by molar mass.

What was measured:
[1] = Cytotoxicity against HEL cells assessed as reduction of growth after 3 days; type: cell-based; conditions: human
Procedure, shortened: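 HEL cell suspensions were added to wells holding varying concentrations of test compound. Plates were incubated 3 days at 37 °C in a humidified CO2 incubator, and viable cells were counted with a Coulter Counter. CC50 is the concentration that reduced viable cell number by 50%.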

[2] = test system: Human alphaherpesvirus 3; assay: Antiviral activity against thymidine kinase deficient Varicella-Zoster virus 07/1 in HEL cells assessed as inhibition of viral cytopathicity; type: functional, organism-based; conditions: Human alphaherpesvirus 3, HEL
Procedure, shortened: (§1)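 VZV input was 20 PFU per HEL cell culture. Cultures were incubated with test compound for 5 days at 37 °C under 5% CO2, then fixed and stained. Viral plaque formation was counted against the untreated control to give the EC50.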

[3] = test system: Human betaherpesvirus 5; assay: Antiviral activity against human cytomegalovirus AD169 in HEL cells assessed as inhibition of viral cytopathicity; type: functional, organism-based; conditions: Human betaherpesvirus 5, AD169, HEL
Procedure, shortened: (§2)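 Confluent HEL cell cultures were inoculated with 100 PFU of HCMV. After 2 h adsorption, residual virus was removed and cells were incubated with varying concentrations of test compound. Viral cytopathicity was scored when it reached completion in the untreated virus-infected controls, and the EC50 was taken from this read-out.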

[4] = test system: Human alphaherpesvirus 3; assay: Antiviral activity against thymidine kinase expressing Varicella-Zoster virus Oka in HEL cells assessed as inhibition of viral cytopathicity; type: functional, organism-based; conditions: Human alphaherpesvirus 3, Oka; procedure, shortened: as §1
[5] = test system: Human betaherpesvirus 5; assay: Antiviral activity against human cytomegalovirus Davis in HEL cells assessed as inhibition of viral cytopathicity; type: functional, organism-based; conditions: Human betaherpesvirus 5, Davis; procedure, shortened: as §2
[6] = Cytotoxicity against HEL cells assessed as morphological alteration after 3 days; type: cell-based; conditions: human
Procedure, shortened: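 HEL cell cultures were examined by microscope. Cytotoxicity was recorded as the minimum cytotoxic concentration (MCC), meaning the lowest compound concentration that caused a detectable alteration of cell morphology.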

SMILES	CC50 at 72 h [1] [µg/mL]	EC50 [2] [µg/mL]	EC50 [3] [µg/mL]	EC50 [4] [µg/mL]	EC50 [5] [µg/mL]	MCC at 72 h [6] [µg/mL]
Cc1cc(-c2ccco2)c2ncc(CSCCc3ccccc3)n2c1	41 (≈ 118 µM)	7.9 (≈ 22.7 µM)	2.5 (≈ 7.17 µM)	6.6 (≈ 18.9 µM)	2.7 (≈ 7.75 µM)	100
Cc1cc(N2CCOCC2)cn2c(CSCCc3ccccc3)cnc12	45 (≈ 122 µM)	> 20	> 20	> 20	> 20	100
Cc1cc(N2CCOCC2)c2ncc(CSCCc3ccccc3)n2c1	49 (≈ 133 µM)	36.6 (≈ 99.6 µM)	> 4	53.6 (≈ 146 µM)	8.2 (≈ 22.3 µM)	> 100
Cc1cc(N2CCCC2)c2ncc(CSCCc3ccccc3)n2c1	> 100	> 20	> 20	35.7 (≈ 102 µM)	20 (≈ 56.9 µM)	> 100
Cc1cc(-n2ccnc2)cn2c(CSCCc3ccccc3)cnc12	23 (≈ 66 µM)	11.4 (≈ 32.7 µM)	8.9 (≈ 25.5 µM)	10.7 (≈ 30.7 µM)	6.8 (≈ 19.5 µM)	100
Cc1cc(-c2ccoc2)c2ncc(CSCCc3ccccc3)n2c1	64 (≈ 184 µM)	> 20	1.8 (≈ 5.17 µM)	20 (≈ 57.4 µM)	1.3 (≈ 3.73 µM)	100
Cc1cc(-n2ccc3cccnc32)cn2c(CSCCc3ccccc3)cnc12	16 (≈ 40.1 µM)	> 4	2 (≈ 5.02 µM)	> 4	1.4 (≈ 3.51 µM)	20
Cc1cc(C#N)cn2c(CSCCc3ccccc3)cnc12	14 (≈ 45.5 µM)	> 4	8.9 (≈ 29 µM)	> 4	8.9 (≈ 29 µM)	20
Cc1cc(Sc2ccc(N)cc2)cn2c(CSCCc3ccccc3)cnc12	23 (≈ 56.7 µM)	2.2 (≈ 5.42 µM)	1.8 (≈ 4.44 µM)	> 4	1.8 (≈ 4.44 µM)	20
Cc1cc(-c2ccsc2)c2ncc(CSCc3ccccc3)n2c1	100 (≈ 285 µM)	6.5 (≈ 18.5 µM)	4 (≈ 11.4 µM)	7.3 (≈ 20.8 µM)	2.1 (≈ 5.99 µM)	100
Cc1cc(-c2ccc3[nH]ccc3c2)cn2c(CSCCc3ccccc3)cnc12	26 (≈ 65.4 µM)		> 20		> 4	≥ 20
Cc1cc(-n2ccnc2)c2ncc(CSCCc3ccccc3)n2c1	10 (≈ 28.7 µM)	> 4	3.1 (≈ 8.9 µM)	> 4	2.3 (≈ 6.6 µM)	20
C=Cc1ccc(-c2cc(C)c3ncc(CSCCc4ccccc4)n3c2)cc1	14 (≈ 36.4 µM)		> 4		2.9 (≈ 7.54 µM)	20
Cc1cc(-c2ccsc2)cn2c(CSCc3ccccc3)cnc12	9.4 (≈ 26.8 µM)	> 0.8	> 0.8	> 0.8	0.8 (≈ 2.28 µM)	4
C=Cc1ccc(-c2cc(C)c3ncc(CSCc4ccccc4)n3c2)cc1	59 (≈ 159 µM)		> 100		30 (≈ 81 µM)	≥ 100
Cc1cc(-n2cccc2)c2ncc(CSCc3ccccc3)n2c1	15 (≈ 45 µM)	1.8 (≈ 5.4 µM)	6.3 (≈ 18.9 µM)	2.2 (≈ 6.6 µM)	2.9 (≈ 8.7 µM)	100
Cc1cc(-n2ccc3cccnc32)c2ncc(CSCCc3ccccc3)n2c1	> 100	14 (≈ 35.1 µM)	4 (≈ 10 µM)	6.6 (≈ 16.6 µM)	1.8 (≈ 4.52 µM)	100
Cc1cc(C#N)c2ncc(CSCCc3ccccc3)n2c1	> 100	> 4	2.2 (≈ 7.16 µM)	16.4 (≈ 53.3 µM)	2 (≈ 6.51 µM)	≥ 20
Cc1cc(-c2ccoc2)cn2c(CSCCc3ccccc3)cnc12	12 (≈ 34.4 µM)	> 0.8	> 0.8	2.4 (≈ 6.89 µM)	0.27 (≈ 0.775 µM)	> 4

SMILES	CC50 at 72 h [1] [µg/mL]	EC50 [2] [µg/mL]	EC50 [3] [µg/mL]	EC50 [4] [µg/mL]	EC50 [5] [µg/mL]	MCC at 72 h [6] [µg/mL]
Cc1cc(N2CCN(C)CC2)cn2c(CSCCc3ccccc3)cnc12	32 (≈ 84.1 µM)	> 4	> 20	> 4	> 4	20
Cc1cc(-n2cccc2)cn2c(CSCCc3ccccc3)cnc12	11 (≈ 31.7 µM)	> 0.8	> 0.8	> 4	1.3 (≈ 3.74 µM)	≥ 4
Cc1cc(-n2cccc2)cn2c(CSCc3ccccc3)cnc12	17 (≈ 51 µM)	2.1 (≈ 6.3 µM)	1.6 (≈ 4.8 µM)	> 4	1.3 (≈ 3.9 µM)	20
Cc1cc(-n2cccc2)c2ncc(CSCCc3ccccc3)n2c1	26 (≈ 74.8 µM)	> 20	1.8 (≈ 5.18 µM)	> 20	1.8 (≈ 5.18 µM)	100
Cc1cc(Sc2ccc(Cl)cc2)c2ncc(CSCCc3ccccc3)n2c1	100 (≈ 235 µM)	> 0.8	> 0.8	> 0.8	> 0.8	4
Cc1cc(Sc2ccc(O)cc2)c2ncc(CSCCc3ccccc3)n2c1	79 (≈ 194 µM)	2.9 (≈ 7.13 µM)	> 0.8	58 (≈ 143 µM)	0.8 (≈ 1.97 µM)	> 100
Cc1cc(N2CCCC2)c2ncc(CSCc3ccccc3)n2c1	52 (≈ 154 µM)	> 4	10 (≈ 29.6 µM)	17.7 (≈ 52.4 µM)	5.2 (≈ 15.4 µM)	≥ 20
Cc1cc(N2CCCC2=O)c2ncc(CSCCc3ccccc3)n2c1	25 (≈ 68.4 µM)	> 4	> 4	> 4	> 4	20
Cc1cc(Sc2ccc(Cl)cc2)cn2c(CSCCc3ccccc3)cnc12	14 (≈ 32.9 µM)	> 4	> 4	> 4	> 4	20
Cc1cc(-n2ccc3ccccc32)cn2c(CSCCc3ccccc3)cnc12	18 (≈ 45.3 µM)	> 4	> 4	> 20	1.8 (≈ 4.53 µM)	> 20
Cc1cc(Sc2ccc(O)cc2)cn2c(CSCCc3ccccc3)cnc12	100 (≈ 246 µM)	> 0.8	> 0.8	> 0.8	0.8 (≈ 1.97 µM)	4
Cc1cc(-n2ccc3ccccc32)c2ncc(CSCCc3ccccc3)n2c1	> 100	> 20	20 (≈ 50.3 µM)	> 20	10.5 (≈ 26.4 µM)	100
Cc1cc(N2CCCC2)cn2c(CSCCc3ccccc3)cnc12	12 (≈ 34.1 µM)	> 4	4 (≈ 11.4 µM)	> 4	2 (≈ 5.69 µM)	20
Cc1cc(N2CCCC2=O)cn2c(CSCCc3ccccc3)cnc12	89 (≈ 244 µM)	> 20	> 20	> 100	> 20	> 100
Cc1cc(-c2ccco2)cn2c(CSCCc3ccccc3)cnc12	40 (≈ 115 µM)	> 0.8	> 0.8	> 4	> 0.8	> 4
Cc1cc(-c2ccc(C=O)cc2)cn2c(CSCCc3ccccc3)cnc12	9.4 (≈ 24.3 µM)		12.6 (≈ 32.6 µM)		6 (≈ 15.5 µM)	100
Nc1nc2c(ncn2COCCO)c(=O)[nH]1 [ACYCLOVIR]	137 (≈ 608 µM)	13 (≈ 57.7 µM)		0.24 (≈ 1.07 µM)		> 400
O=c1[nH]c(=O)n([C@H]2C[C@H](O)[C@@H](CO)O2)cc1/C=C/Br [BRIVUDINE]	122 (≈ 366 µM)	> 50		0.0037 (≈ 0.0111 µM)		400
Nc1ccn(C[C@@H](CO)OCP(=O)(O)O)c(=O)n1 [CIDOFOVIR]						≥ 100
